ChEMBL document CHEMBL3091449, “Synthesis and antimicrobial profile of N-substituted imidazolium oximes and their monoquaternary salts against multidrug resistant bacteria” (2013)
Values after ≈ are worked out from the molar mass of the structure shown.

Assays:
Type in all cases: functional
Aeromonas hydrophila [1] = test: Antibacterial activity against Aeromonas hydrophila FNSST 014 after 18 to 24 hrs by two-fold broth microdilution assay
Procedure, shortened: (§1)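 CLSI two-fold broth microdilution was used. Compounds were dissolved in DMSO, brought to 10 mg/mL in medium, then serially diluted in Mueller Hinton broth over 400–0.09 µg/mL. Overnight MHB cultures were diluted to 10^6 CFU/mL, and 10 µL was added per well. Plates were incubated 18–24 h at 37 °C, then 0.2 mg/mL INT was added for 30 min at 37 °C. MIC was the lowest concentration with no visible growth or pink colour, triplicate.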

Pseudomonas aeruginosa [2] = test: Antibacterial activity against Pseudomonas aeruginosa FNSST 982 after 18 to 24 hrs by two-fold broth microdilution assay; procedure, shortened: as §1
Klebsiella pneumoniae [3] = test: Antibacterial activity against Klebsiella pneumoniae FNSST 011 after 18 to 24 hrs by two-fold broth microdilution assay; procedure, shortened: as §1
Escherichia coli [4] = test: Antibacterial activity against Escherichia coli FNSST 982 after 18 to 24 hrs by two-fold broth microdilution assay; procedure, shortened: as §1
Clostridium perfringens [5] = test: Antibacterial activity against Clostridium perfringens FNSST 4999 after 18 to 24 hrs by two-fold broth microdilution assay
Procedure, shortened: (§2)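 CLSI two-fold broth microdilution. Compounds dissolved in DMSO, 10 mg/mL stock, serially diluted to 400–0.09 µg/mL in Mueller Hinton broth. Wells inoculated with 10^6 CFU/mL bacteria and incubated 18–24 h at 37 °C. 0.2 mg/mL INT added for 30 min. MIC taken as the lowest concentration with no visible growth or pink colour. Triplicate.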

Staphylococcus aureus [6] = test: Antibacterial activity against Staphylococcus aureus ATCC 25923 after 18 to 24 hrs by two-fold broth microdilution assay; procedure, shortened: as §1
Enterococcus faecalis [7] = test: Antibacterial activity against Enterococcus faecalis ATCC 29212 after 18 to 24 hrs by two-fold broth microdilution assay; procedure, shortened: as §1
Bacillus cereus [8] = test: Antibacterial activity against Bacillus cereus ATCC 11778 after 18 to 24 hrs by two-fold broth microdilution assay; procedure, shortened: as §1
Aspergillus fumigatus = test: Antifungal activity against Aspergillus fumigatus FNSST 3833 assessed as diameter of zone of inhibition at 250 ug/disc after 72 hrs by disc diffusion method; settings: FNSST 3833, 72 h, read-out: DIZ
Procedure, shortened: (§3)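 Fungi were grown overnight at 30 °C in Sabouraud dextrose broth to 10^4 cfu/mL, and 100 µL was spread on Sabouraud dextrose agar. 6 mm discs carried 250 µg (25 µL of a 10 mg/mL stock in 96% ethanol), with ethanol as the negative control. Incubation was at 30 °C for 48 h (yeast) or 72 h (molds). Zone diameter was read including the disc, in triplicate, mean ± SE.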

Talaromyces funiculosus = test: Antifungal activity against Penicillium funiculosum FNSST 3724 assessed as diameter of zone of inhibition at 250 ug/disc after 72 hrs by disc diffusion method; settings: FNSST 3724, 72 h, read-out: DIZ; procedure, shortened: as §3
Aeromonas hydrophila [9] = test: Antibacterial activity against Aeromonas hydrophila FNSST 014 assessed as diameter of zone of inhibition at 250 ug/disc after 24 hrs by disc diffusion method; settings: FNSST 014, 24 h, read-out: DIZ
Procedure, shortened: (§4)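 Bacteria were grown overnight at 37 °C in TSB to about 10^6 cfu/mL, and 100 µL was spread on Mueller Hinton agar. Sterile 6 mm discs were each loaded with 25 µL of a 10 mg/mL stock in 96% ethanol, giving 250 µg/disc. Ethanol served as the negative control. Plates were incubated 24 h at 37 °C. Inhibition zone diameter was measured including the disc, in triplicate, as mean ± SE.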

Pseudomonas aeruginosa [10] = test: Antibacterial activity against Pseudomonas aeruginosa FNSST 982 assessed as diameter of zone of inhibition at 250 ug/disc after 24 hrs by disc diffusion method; settings: FNSST 982, 24 h, read-out: DIZ; procedure, shortened: as §4
Klebsiella pneumoniae [11] = test: Antibacterial activity against Klebsiella pneumoniae FNSST 011 assessed as diameter of zone of inhibition at 250 ug/disc after 24 hrs by disc diffusion method; settings: FNSST 011, 24 h, read-out: DIZ; procedure, shortened: as §4
Escherichia coli [12] = test: Antibacterial activity against Escherichia coli FNSST 982 assessed as diameter of zone of inhibition at 250 ug/disc after 24 hrs by disc diffusion method; settings: FNSST 982, 24 h, read-out: DIZ; procedure, shortened: as §4
Clostridium perfringens [13] = test: Antibacterial activity against Clostridium perfringens FNSST 4999 assessed as diameter of zone of inhibition at 250 ug/disc after 24 hrs by disc diffusion method; settings: FNSST 4999, 24 h, read-out: DIZ
Procedure, shortened: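 Disc diffusion per CLSI: 100 µL of 10^6 cfu/mL bacterial suspension spread on Mueller Hinton agar. 6 mm discs loaded with 25 µL of 10 mg/mL compound stock in 96% ethanol (250 µg/disc); ethanol as negative control. Incubated 24 h at 37 °C. Inhibition zone diameter measured in mm including the disc, triplicate, reported as mean ± SE.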

Staphylococcus aureus [14] = test: Antibacterial activity against Staphylococcus aureus ATCC 25923 assessed as diameter of zone of inhibition at 250 ug/disc after 24 hrs by disc diffusion method; settings: ATCC 25923, 24 h, read-out: DIZ; procedure, shortened: as §4
Enterococcus faecalis [15] = test: Antibacterial activity against Enterococcus faecalis ATCC 29212 assessed as diameter of zone of inhibition at 250 ug/disc after 24 hrs by disc diffusion method; settings: ATCC 29212, 24 h, read-out: DIZ; procedure, shortened: as §4
Bacillus cereus [16] = test: Antibacterial activity against Bacillus cereus ATCC 11778 assessed as diameter of zone of inhibition at 250 ug/disc after 24 hrs by disc diffusion method; settings: ATCC 11778, 24 h, read-out: DIZ; procedure, shortened: as §4
Candida albicans = test: Antifungal activity against Candida albicans ATCC 10231 assessed as diameter of zone of inhibition at 250 ug/disc after 48 hrs by disc diffusion method; settings: ATCC 10231, 48 h, read-out: DIZ; procedure, shortened: as §3
Pseudomonas aeruginosa [17] = test: Antibacterial activity against GIM-1 expressing Pseudomonas aeruginosa isolate 197 after 18 to 24 hrs by two-fold broth microdilution assay; procedure, shortened: as §1
Acinetobacter baumannii = test: Antibacterial activity against SIM-1 expressing Acinetobacter baumannii isolate 170 after 18 to 24 hrs by two-fold broth microdilution assay; procedure, shortened: as §2
Escherichia coli [18] = test: Antibacterial activity against […] expressing Escherichia coli isolate 235 after 18 to 24 hrs by two-fold broth microdilution assay; procedure, shortened: as §2
Escherichia coli [19] = test: Antibacterial activity against TEM-1/SHV-12 expressing Escherichia coli isolate 237 after 18 to 24 hrs by two-fold broth microdilution assay; procedure, shortened: as §2
Escherichia coli [20] = test: Antibacterial activity against […] expressing Escherichia coli isolate 4024 after 18 to 24 hrs by two-fold broth microdilution assay; procedure, shortened: as §2
Aeromonas caviae [21] = test: Antibacterial activity against TEM-1/CTX-M-15 expressing Aeromonas caviae isolate 260 after 18 to 24 hrs by two-fold broth microdilution assay; procedure, shortened: as §1
Aeromonas caviae [22] = test: Antibacterial activity against […] expressing Aeromonas caviae isolate 258 after 18 to 24 hrs by two-fold broth microdilution assay; procedure, shortened: as §1
Aeromonas hydrophila [23] = test: Antibacterial activity against TEM-1/SHV-12 expressing Aeromonas hydrophila isolate 268 after 18 to 24 hrs by two-fold broth microdilution assay; procedure, shortened: as §1
Kluyvera intermedia = test: Antibacterial activity against TEM-1/SHV-12/[…] expressing Enterobacter intermedius isolate 243 after 18 to 24 hrs by two-fold broth microdilution assay; procedure, shortened: as §1
Enterobacter cloacae [24] = test: Antibacterial activity against CTX-15 expressing Enterobacter cloacae isolate 51 after 18 to 24 hrs by two-fold broth microdilution assay
Enterobacter cloacae [25] = test: Antibacterial activity against TEM-1/CTX-M-15 expressing Enterobacter cloacae isolate 62 after 18 to 24 hrs by two-fold broth microdilution assay
Enterobacter cloacae [26] = test: Antibacterial activity against TEM-1/SHV-12 expressing Enterobacter cloacae isolate 306 after 18 to 24 hrs by two-fold broth microdilution assay
Klebsiella pneumoniae [27] = test: Antibacterial activity against TEM-1/SHV-12 expressing Klebsiella pneumoniae isolate 303 after 18 to 24 hrs by two-fold broth microdilution assay; procedure, shortened: as §1
[28] = system: Stenotrophomonas maltophilia; test: Antibacterial activity against […] expressing Stenotrophomonas maltophilia isolate 125 after 18 to 24 hrs by two-fold broth microdilution assay; procedure, shortened: as §1

Compound | MIC (Aeromonas hydrophila [1]) | MIC (Pseudomonas aeruginosa [2]) | MIC (Klebsiella pneumoniae [3]) | MIC (Escherichia coli [4]) | MIC (Clostridium perfringens [5]) | MIC (Staphylococcus aureus [6]) | MIC (Enterococcus faecalis [7]) | MIC (Pseudomonas aeruginosa [17]) | MIC (Acinetobacter baumannii) | MIC (Escherichia coli [18]) | MIC (Escherichia coli [19]) | MIC (Aeromonas caviae [21]) | MIC (Aeromonas caviae [22]) | MIC (Aeromonas hydrophila [23]) | MIC (Kluyvera intermedia) | MIC (Enterobacter cloacae [24]) | MIC (Enterobacter cloacae [25]) | MIC (Enterobacter cloacae [26]) | MIC (Klebsiella pneumoniae [27]) | MIC [28] | further results
Cc1ccc(-n2ccnc2/C=N/O)cc1 | 25 µg/mL (≈ 124 µM) | 50 µg/mL (≈ 248 µM) | 100 µg/mL (≈ 497 µM) | 25 µg/mL (≈ 124 µM) | 100 µg/mL (≈ 497 µM) | 32 µg/mL (≈ 159 µM) | 50 µg/mL (≈ 248 µM) | – | – | – | – | – | – | – | – | – | – | – | – | – | MIC (Bacillus cereus [8]): 50 µg/mL (≈ 248 µM); zone of inhibition at 250 µg/disc (Aspergillus fumigatus): 16.3 mm; zone of inhibition at 250 µg/disc (Talaromyces funiculosus): 15.4 mm; zone of inhibition at 250 µg/disc (Aeromonas hydrophila [9]): 15.7 mm; zone of inhibition at 250 µg/disc (Pseudomonas aeruginosa [10]): 10.9 mm; zone of inhibition at 250 µg/disc (Klebsiella pneumoniae [11]): 9.3 mm; zone of inhibition at 250 µg/disc (Escherichia coli [12]): 14.9 mm; zone of inhibition at 250 µg/disc (Clostridium perfringens [13]): 12.6 mm; zone of inhibition at 250 µg/disc (Staphylococcus aureus [14]): 18.5 mm; zone of inhibition at 250 µg/disc (Enterococcus faecalis [15]): 13.8 mm; zone of inhibition at 250 µg/disc (Bacillus cereus [16]): 14.6 mm; zone of inhibition at 250 µg/disc (Candida albicans): 20.2 mm
CC(C)(O/N=C(\C(=O)N[C@@H]1C(=O)N2C(C(=O)[O-])=C(C[n+]3ccccc3)CS[C@H]12)c1csc(N)n1)C(=O)O [CEFTAZIDIME] | – | – | – | – | – | – | – | 256 µg/mL (≈ 468 µM) | > 256 µg/mL | 64 µg/mL (≈ 117 µM) | 8 µg/mL (≈ 14.6 µM) | 128 µg/mL (≈ 234 µM) | 4 µg/mL (≈ 7.32 µM) | 64 µg/mL (≈ 117 µM) | 8 µg/mL (≈ 14.6 µM) | 16 µg/mL (≈ 29.3 µM) | > 256 µg/mL | > 256 µg/mL | 128 µg/mL (≈ 234 µM) | 128 µg/mL (≈ 234 µM) | MIC (Escherichia coli [20]): 16 µg/mL (≈ 29.3 µM)
NC[C@H]1O[C@H](O[C@H]2[C@H](O)[C@@H](O[C@H]3O[C@H](CO)[C@@H](O)[C@H](N)[C@H]3O)[C@H](N)C[C@@H]2N)[C@H](N)C[C@@H]1O [TOBRAMYCIN] | – | – | – | – | – | – | – | 16 µg/mL (≈ 34.2 µM) | 16 µg/mL (≈ 34.2 µM) | 16 µg/mL (≈ 34.2 µM) | 64 µg/mL (≈ 137 µM) | 32 µg/mL (≈ 68.4 µM) | 32 µg/mL (≈ 68.4 µM) | 16 µg/mL (≈ 34.2 µM) | > 32 µg/mL | > 32 µg/mL | 32 µg/mL (≈ 68.4 µM) | 16 µg/mL (≈ 34.2 µM) | 2 µg/mL (≈ 4.28 µM) | 8 µg/mL (≈ 17.1 µM) | MIC (Escherichia coli [20]): 32 µg/mL (≈ 68.4 µM)
O/N=C/c1nccn1-c1ccc(F)cc1 | 25 µg/mL (≈ 122 µM) | 50 µg/mL (≈ 244 µM) | 100 µg/mL (≈ 487 µM) | 25 µg/mL (≈ 122 µM) | 100 µg/mL (≈ 487 µM) | 100 µg/mL (≈ 487 µM) | 25 µg/mL (≈ 122 µM) | – | – | – | – | – | – | – | – | – | – | – | – | – | MIC (Bacillus cereus [8]): 50 µg/mL (≈ 244 µM); zone of inhibition at 250 µg/disc (Aspergillus fumigatus): 15 mm; zone of inhibition at 250 µg/disc (Talaromyces funiculosus): 18.6 mm; zone of inhibition at 250 µg/disc (Aeromonas hydrophila [9]): 15.3 mm; zone of inhibition at 250 µg/disc (Pseudomonas aeruginosa [10]): 9.8 mm; zone of inhibition at 250 µg/disc (Klebsiella pneumoniae [11]): 10.3 mm; zone of inhibition at 250 µg/disc (Escherichia coli [12]): 14.8 mm; zone of inhibition at 250 µg/disc (Clostridium perfringens [13]): 8.6 mm; zone of inhibition at 250 µg/disc (Staphylococcus aureus [14]): 12.4 mm; zone of inhibition at 250 µg/disc (Enterococcus faecalis [15]): 12.2 mm; zone of inhibition at 250 µg/disc (Bacillus cereus [16]): 14 mm; zone of inhibition at 250 µg/disc (Candida albicans): 18.9 mm
C[C@@H](O)[C@H]1C(=O)N2C(C(=O)O)=C(SCCNC=N)C[C@H]12 [IMIPENEM ANHYDROUS] | – | – | – | – | – | – | – | > 8 µg/mL | 8 µg/mL (≈ 26.7 µM) | 0.06 µg/mL (≈ 0.2 µM) | 0.125 µg/mL (≈ 0.418 µM) | 2 µg/mL (≈ 6.68 µM) | 0.25 µg/mL (≈ 0.835 µM) | 0.06 µg/mL (≈ 0.2 µM) | 0.12 µg/mL (≈ 0.401 µM) | 8 µg/mL (≈ 26.7 µM) | 0.25 µg/mL (≈ 0.835 µM) | 0.25 µg/mL (≈ 0.835 µM) | 0.12 µg/mL (≈ 0.401 µM) | 0.12 µg/mL (≈ 0.401 µM) | –
